Reference: ChEMBL document CHEMBL1153560, “In vitro activities of doripenem and six comparator drugs against 423 aerobic and anaerobic bacterial isolates from infected diabetic foot wounds” (2008)

These compounds were tested on Clostridium perfringens (assay: Antibacterial activity against Clostridium perfringens isolated from patient with diabetic foot infection assessed as percent resistant isolates after 44 to 48 hrs by agar dilution method).
Type: functional
How it was run: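 Agar dilution per CLSI M11-A7. Twofold drug dilutions made on the test day and added to molten agar. Replicator-applied inoculum of 10^5 CFU/spot. Drug-free control plates inoculated before and after each drug set. Incubation at 37°C for 44 to 48 h, anaerobic chamber. MIC taken as the lowest concentration giving no growth or a marked change in growth versus controls.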

Compound | Activity
C[C@@H](O)[C@H]1C(=O)N2C(C(=O)O)=C(S[C@@H]3CN[C@H](CNS(N)(=O)=O)C3)[C@H](C)[C@H]12 [DORIPENEM] | 0%
C[C@@H](O)[C@H]1C(=O)N2C(C(=O)O)=C(SCCNC=N)C[C@H]12 [IMIPENEM ANHYDROUS] | 0%
C[C@@H](O)[C@H]1C(=O)N2C(C(=O)O)=C(S[C@@H]3CN[C@H](C(=O)N(C)C)C3)[C@H](C)[C@H]12 [MEROPENEM] | 0%
Cc1ncc([N+](=O)[O-])n1CCO [METRONIDAZOLE] | 0%
CCC[C@@H]1C[C@@H](C(=O)N[C@@H]([C@H]2O[C@H](SC)[C@H](O)[C@@H](O)[C@H]2O)[C@H](C)Cl)N(C)C1 [CLINDAMYCIN] | 0%
C[C@@H](O)[C@H]1C(=O)N2C(C(=O)O)=C(S[C@@H]3CN[C@H](C(=O)Nc4cccc(C(=O)O)c4)C3)[C@H](C)[C@H]12 [ERTAPENEM] | 0%
